TNF necrop inh = blocks TNF-alpha induced death of Jurkat FADD-/- cells. Jurkat FADD-/- TNF necroptosis rescue, ATP luminescence, 24 h; 0 = TNF only, 100 = no-TNF cells. activation (protection from cell death), % at 10 µM. 220,000 compounds, 0.068% hits. AID 463075;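 active = activation, meaning protection from cell death, of at least 50% relative to plate controls; inactive = activation below 50%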;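 also: necroptosis triggered by 40 ng/mL TNF-alpha added together with compound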
Beta2AR agonist = agonists of human beta-2 adrenergic receptor inducing internalization; Am2.2-beta2AR cells, FAP receptor internalization, flow cytometry; response, % (test concentration not listed); 340,000 compounds, 0.43% hits; AID 504454;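 active = response above a set limit, near 3 SD of response in nonfluorescent compounds, cut at about 42% in these data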
MDM2 E3 inh = blocks human Mdm2 ubiquitin ligase activity; AID 1230; 210,000 compounds, 0.11% hits; Q00987; signal enhancement, % at 5 µM; cell-based MDM2 ubiquitination luciferase reporter, 2 h; 0 = plate control, 100 = twice control, blank-subtracted;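 active = signal enhancement of 30% or more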;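 also: luminescence tracks abundance of the self-degrading MDM2-luciferase fusion protein; higher signal means inhibition of MDM2 E3 ligase activity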
Target sequence (Q00987 whole entry, looked up, the tested form may be a part): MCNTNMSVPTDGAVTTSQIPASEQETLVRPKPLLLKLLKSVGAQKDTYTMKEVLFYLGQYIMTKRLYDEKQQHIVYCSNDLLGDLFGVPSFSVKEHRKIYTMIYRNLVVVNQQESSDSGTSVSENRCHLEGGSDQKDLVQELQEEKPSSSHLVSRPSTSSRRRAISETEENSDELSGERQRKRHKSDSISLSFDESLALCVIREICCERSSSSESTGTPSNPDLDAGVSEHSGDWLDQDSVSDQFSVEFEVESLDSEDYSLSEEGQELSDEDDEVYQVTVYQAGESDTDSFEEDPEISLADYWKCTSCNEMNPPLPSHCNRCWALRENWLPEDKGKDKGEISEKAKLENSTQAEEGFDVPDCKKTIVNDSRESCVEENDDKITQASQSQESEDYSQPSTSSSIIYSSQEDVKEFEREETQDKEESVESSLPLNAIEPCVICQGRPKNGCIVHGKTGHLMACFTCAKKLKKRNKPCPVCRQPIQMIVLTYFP
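System: stable MDM2–luciferase fusion reporter cells / Input: 2000 cells seeded into each well / Schedule: 4 h settle plus 2 h compound, 37 °C / Compound: single-point 5 µM / Buffer or medium: cells held in DMEM / Benchmarks: control and blank well means / Evaluation: percent signal gain over controls, blank-subtracted / Measured by: luciferase luminescence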
L929 necroptosis = L929 zVAD cell death inhibition; L929 zVAD necroptosis rescue, ATP luminescence, 24 h; with zVAD 60 µM; viability rescue, % at 10 µM; 220,000 compounds, 0.38% hits;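 active = activation, scaled between plate controls, above about 75%, limit read from the data; inactive = activation under that limit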
Dynein transport = dynein cargo transport inhibition; 3617.4 mouse cells, GR-EGFP nuclear translocation imaging; test concentration mostly 20 µM; stimulated with dexamethasone, 1 µM; active compounds read low; z-score, hits read low; 220,000 compounds, 0.47% hits; AID 1381;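 active = plate z-score of nuclear minus cytoplasmic receptor signal below a set negative limit, without overly bright fluorescence or cell loss, cut at about -3.5 in these data, passing the limit was not always enough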;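 also: z-score of nuclear minus cytoplasmic ring GR-EGFP intensity difference per well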
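medium = tetracycline-free induction medium containing charcoal-stripped FBS | probe or stimulus = dexamethasone, 1.0 µM final | timing = 48 h induction, then 1 h compound, then 30 min agonist, 37 °C | detection = automated 10x imaging of fixed Hoechst-stained cells | read-out basis = nuclear versus cytoplasmic GR-EGFP signal, averaged per well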
zVAD death conf = confirmed blocker of zVAD induced death in L929 cells; shares compounds with L929 necroptosis; L929 zVAD-induced necroptosis rescue, ATP luminescence, 24 h; activation (protection from necroptosis), % at 10 µM; 760 compounds, 16% hits; AID 463117;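 active = mean protection from necroptosis of at least 50% over duplicate tests; inactive = mean protection below 50%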
Large screens that a line does not name were inactive (follow-up assays come after a bar, where shown). Hits are enriched below; roughly 0.97% of the tested compounds scored in any of these assays.

CC(OC(=O)Cc1c[nH]c2ccccc12)C(=O)NC1(C#N)CCCCC1 (stereo unspecified)	none (no result: TNF necrop inh, MDM2 E3 inh, L929 necroptosis, Dynein transport)
O=C(Nc1cnccn1)Nc1ccc(Cl)cc1Cl	L929 necroptosis 80 | zVAD death conf inactive
CCC(=O)Nc1nonc1-c1nc2ccccc2n1CCC(C)C	none
Cc1ccc(NC(=O)Nc2cnccn2)cc1Cl	L929 necroptosis 80 | zVAD death conf inactive
Nc1cc(C(=O)OCC(=O)NC(c2ccccc2)c2ccccc2)ccc1Cl	L929 necroptosis 85 | zVAD death conf inactive
COC(=O)C1CN(C(=O)C(C)Oc2cc(C)ccc2C(C)C)c2ccccc2O1 (stereo unspecified)	none (no result: TNF necrop inh, MDM2 E3 inh, L929 necroptosis, Dynein transport)
O=C(NC12CC3CC(CC(C3)C1)C2)c1ccc(-c2ccc(Br)cc2)o1	L929 necroptosis 80 | zVAD death conf inactive
Cc1ccc(C(=O)OCC(=O)Nc2c(C)n(C)n(-c3ccccc3)c2=O)cc1[N+](=O)[O-]	none
Cn1nnnc1SCc1ccc(C(=O)Nc2nccs2)cc1	L929 necroptosis 92 | zVAD death conf 88
Cc1cc(NC(=O)CCC(=O)N(CC(=O)NC2CCCC2)c2ccc3c(c2)OCCO3)no1	none
CCc1ccc(N2CC(C(=O)N/N=C/c3ccccc3)CC2=O)cc1 (stereo unspecified)	none (no result: TNF necrop inh, MDM2 E3 inh, L929 necroptosis, Dynein transport)
CCCOc1ccc2oc(=O)c3c(c2c1)CCCN3C(=O)CN1CCN(C(=O)c2ccco2)CC1	none (no result: Beta2AR agonist)
C(=N\Nc1nc2ccccc2[nH]1)/c1c[nH]c2ccccc12	L929 necroptosis 80 | zVAD death conf inactive
Cc1ccc2nc3c(cc(C(=O)NCC4CCCO4)n3C)c(=O)n2c1 (stereo unspecified)	none (no result: Beta2AR agonist)
O=S(=O)(c1ccccc1)N1C2CCC1CC(O)(c1cccnc1)C2 (stereo unspecified)	none
O=[N+]([O-])c1ncccc1OCc1ccc(-c2ccccc2)cc1	none (no result: TNF necrop inh, MDM2 E3 inh, L929 necroptosis, Dynein transport)
Cc1ccc(N=c2oc3cc(O)ccc3cc2C(N)=O)cc1	L929 necroptosis 79 | zVAD death conf inactive
COc1cccc(C2=NOC(C(=O)N3CCOCC3)C2)c1 (stereo unspecified)	none
COc1ccc(-c2oc3ncnc(NCCCN4CCOCC4)c3c2-c2ccc(OC)cc2)cc1	L929 necroptosis 77 | zVAD death conf inactive
Cc1cc(C(=O)N/N=C/C=C/c2cccc([N+](=O)[O-])c2)n[nH]1	L929 necroptosis 87 | zVAD death conf inactive
CCC(C)c1ccc(OCC(=O)Nc2ccc3[nH]c(=O)[nH]c3c2)cc1 (stereo unspecified)	L929 necroptosis 78 | zVAD death conf inactive
Cc1ccc(NC(=O)CSc2ccc(-c3cccnc3)nn2)cc1Cl	L929 necroptosis 82 | zVAD death conf inactive
CCOC(=O)c1c(O)c2cccc3c2n(c1=O)CC3	none
O=C(Cc1ccccc1[N+](=O)[O-])N1CCc2ccccc2C1	none
Cn1nc(C(C)(C)C)cc1NC(=O)Nc1ccc(Cl)cc1	L929 necroptosis 82 | zVAD death conf 55
O=C(CCc1nc2ccccc2c(=O)[nH]1)N1CCN(c2ccccc2Cl)CC1	none (no result: TNF necrop inh, MDM2 E3 inh, L929 necroptosis, Dynein transport)
NC(=O)c1c(-c2ccccc2)oc2ccc(O)cc12	L929 necroptosis 85 | zVAD death conf inactive
CCNc1nc2c(c(=O)[nH]c(=O)n2C)n1CC(C)C	none
COc1ccc(NC(=O)Nc2ccc(Cc3ccncc3)cc2)cc1OC	L929 necroptosis 82 | zVAD death conf inactive
O=C(Cc1ccc(Cl)cc1Cl)OCC(=O)N1CCN(C(=O)c2ccco2)CC1	L929 necroptosis 76 | zVAD death conf inactive
C1=C2C[N+]3(CCCC3)CC2Cc2ccc3ccccc3c21 (stereo unspecified)	none
C(=N\Nc1nc2ccccc2[nH]1)/c1ccccc1	L929 necroptosis 84 | zVAD death conf inactive
Cn1nccc1C(=O)NC1CCCc2c1cnn2-c1cc(F)cc(F)c1 (stereo unspecified)	none (no result: TNF necrop inh, MDM2 E3 inh, L929 necroptosis, Dynein transport)
CC(C)(C)c1ccc(/C=C/C(=O)N2CCN(c3ncccn3)CC2)cc1	none
COC(=O)c1c(-c2ccccc2Cl)noc1/C=C/N(C)C	MDM2 E3 inh 42.5
Cn1nnnc1SCc1ccc(Cl)cc1	L929 necroptosis 83 | zVAD death conf inactive
COc1ccc(-c2ccnc3[nH]n(-c4ccccc4)c(=O)c23)cc1	none (no result: TNF necrop inh, MDM2 E3 inh, L929 necroptosis, Dynein transport)
CC(C)(C)n1nc(-c2ccc(Cl)cc2)c2c(N)ncnc21	none
CCN(CC)c1ccc(N/C(N)=N/c2nc(C(F)(F)F)cc(=O)[nH]2)cc1	L929 necroptosis 91 | zVAD death conf inactive
Cc1cc(=O)oc2c(C)c(OC(C)C(=O)Nc3ccc(N4CCC(C)CC4)cc3)ccc12 (stereo unspecified)	Beta2AR agonist 83 (no result: TNF necrop inh, MDM2 E3 inh, L929 necroptosis, Dynein transport)
COc1ccccc1NC(=O)Nc1ccc(Cc2ccncc2)cc1	L929 necroptosis 78 | zVAD death conf inactive
Cc1ccc(SCCC(=O)N(C)C)cc1	none
c1ccc2c3n(nc2c1)CCCO3	none (no result: TNF necrop inh, MDM2 E3 inh, L929 necroptosis, Dynein transport)
Cc1ccc(-n2c(-c3ccccc3)n[nH]c2=S)cc1	none
Cc1ccc(/C=N/NC(=S)N2CCOCC2)cc1	none
COc1cccc(C(=O)Nc2ccc(NC(C)=O)cc2)c1	none
CC(C)(C)n1nc(-c2ccc(F)cc2)c2c(N)ncnc21	L929 necroptosis 79 | zVAD death conf inactive
CC1=NOC(=O)/C1=C\c1ccc(-c2ccc(Br)cc2C(=O)O)o1	none
COc1ccc(CC(=O)Nc2cc(=O)n(C)c(=O)n2C)cc1	none
Cc1cccc(C(=O)NN(C)c2nc(-c3ccccc3)nnc2C(F)(F)F)c1	none
Cc1ccc(CSCC(=O)NCc2ccc(F)cc2)cc1	none
CCOC(OCC)P(=O)(C(C)C)C(C)C	none
Cc1ccc(Nc2nc(OC(C(F)(F)F)C(F)(F)F)nc(N3CCOCC3)n2)cc1	L929 necroptosis 88 | zVAD death conf inactive
Cc1cc(C(=O)OCC(=O)N2CCN(C(=O)c3ccco3)CC2)c(C)n1-c1ccc(F)cc1	L929 necroptosis 87 | zVAD death conf inactive
Cc1ccc(/C=N/Nc2nc3ccccc3[nH]2)s1	L929 necroptosis 76 | zVAD death conf inactive
Cc1ccnc(NC(=O)Nc2ccc(Br)cc2Cl)c1	L929 necroptosis 83 | zVAD death conf inactive
O=C(C1=NNCC1c1ccc(Cl)cc1)C1CO1 (stereo unspecified)	TNF necrop inh 57, L929 necroptosis 89 (no result: MDM2 E3 inh) | zVAD death conf 94
O=C(N/N=C/C=C/c1ccccc1)c1cc(C2CC2)[nH]n1	L929 necroptosis 77 | zVAD death conf inactive
COc1ccc(S(=O)(=O)c2cnc3ccccc3n2)cc1	L929 necroptosis 76 | zVAD death conf inactive
COc1ccc(C2C(C(=O)N3CCCCC3)CCC(=O)N2c2cc(OC)c(OC)c(OC)c2)cc1 (stereo unspecified)	MDM2 E3 inh 38
COc1ccc(Nc2nc(OC)nc(N3CCOCC3)n2)cc1	none
[O-][n+]1c2cc(C(F)(F)F)ccc2c2n1CCN=C2c1ccc(Cl)cc1	none (no result: TNF necrop inh, MDM2 E3 inh, L929 necroptosis, Dynein transport)
Cc1ccc(NC(=O)C(OC(=O)c2ccc(NC(N)=O)cc2)c2ccccc2)cc1Cl (stereo unspecified)	L929 necroptosis 85 | zVAD death conf 70

High-throughput results from PubChem BioAssay.
